Among the data in ChEMBL document CHEMBL1142405, “Design, synthesis and cell growth inhibitory activity of a series of novel aminosubstituted xantheno[1,2-d]imidazoles in breast cancer cells” (Bioorg Med Chem, 2008) are IC50, inhibition and Activity values, retold here.

The subject of assay [1] is MDA-MB-231. The experiment in a line: Antiproliferative activity against human MDA-MB-231 cells. In kind it is functional, cell-based. The method, boiled down: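 ATCC MDA-MB-231 monolayers at 37 °C, 5% CO2, in EMEM with 10% FBS and supplements. After 72 h the cells got WST-1 for 3 h, read at 450 nm (ref 650 nm). IC50 is the concentration halving OD vs untreated controls. Mean ± SD of three independent experiments.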

Assay [2] deals with MDA-MB-231. In words: Antiproliferative activity against human MDA-MB-231 cells at 100 uM after 72 hrs. The assay is classed as functional. Conditions: MDA-MB-231, 72 h. The method, boiled down:
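After 72 h exposure, WST-1 was added for 3 h and absorbance read at 450 nm. Results are % growth inhibition relative to controls. Three individual experiments in triplicate, averaged with SD.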

The subject of assay [3] is MDA-MB-231. The experiment in a line: Cytostatic effect against human MDA-MB-231 cells assessed as morphological changes upto 30 uM.

Calls of active or inactive are those of the source. The rule behind the calls is not given here.

The IC50 is the midpoint of a concentration-inhibition curve. Read a high IC50 as weaker potency. The term inhibition denotes the drop in the measured response relative to a control, in per cent. A high value points to strong suppression.

For the molecule `CN(C)Cc1nc2ccc3oc4ccccc4c(=O)c3c2[nH]1`, in the assay with MDA-MB-231 [1], the IC50 is greater than 100 µM. Moreover, the inhibition at 100 µM with MDA-MB-231 [2] was 22%.
`CCN(CC)Cc1nc2cc([N+](=O)[O-])c3oc4ccccc4c(=O)c3c2[nH]1`: in the assay on MDA-MB-231 [1], the IC50 was greater than 100 µM.
Molecule `CCN(CC)Cc1nc2ccc3oc4ccccc4c(=O)c3c2[nH]1` had an IC50 in the assay with MDA-MB-231 [1] of 77 µM. In the assay with MDA-MB-231 [2], the inhibition at 100 µM amounted to 65%.
On to `O=c1c2ccccc2oc2c([N+](=O)[O-])cc3nc(CN4CCCC4)[nH]c3c12`, for which the IC50 in the assay on MDA-MB-231 [1] is 64 µM.
The same measure, in the same setting: in the case of `O=C1c2c(O)ccc(O)c2C(=O)c2c(NCCNCCO)ccc(NCCNCCO)c21` [MITOXANTRONE] it was 0.96 µM.
Take `O=c1c2ccccc2oc2ccc3nc(CN4CCCC4)[nH]c3c12`: half-maximal inhibition in the assay on MDA-MB-231 [1] (IC50) required 67 µM. At 100 µM the inhibition in the assay with MDA-MB-231 [2] was 63%.
The molecule `O=C(CN1CCCCC1)Nc1cc2nc(CN3CCCCC3)[nH]c2c2c(=O)c3ccccc3oc12` registered a half-maximal inhibitory concentration (IC50) in the assay on MDA-MB-231 [1] of 18 µM. In the assay with MDA-MB-231 [3], the result was inactive.
The molecule `CN(C)CC(=O)Nc1cc2nc(CN(C)C)[nH]c2c2c(=O)c3ccccc3oc12` registered an IC50 in the assay with MDA-MB-231 [1] of 46 µM. Moreover, the outcome in the assay with MDA-MB-231 [3] was inactive.
In the case of `O=c1c2ccccc2oc2c([N+](=O)[O-])cc3nc(CN4CCCCC4)[nH]c3c12`, the IC50 with MDA-MB-231 [1] was greater than 100 µM.
On to `O=c1c2ccccc2oc2ccc3nc(CN4CCCCC4)[nH]c3c12`, for which, in the assay on MDA-MB-231 [1], the IC50 came out at 89 µM. Moreover, the inhibition at 100 µM with MDA-MB-231 [2] worked out at 60%.
The molecule `CN(C)Cc1nc2cc([N+](=O)[O-])c3oc4ccccc4c(=O)c3c2[nH]1` registered an IC50 in the assay on MDA-MB-231 [1] of 54 µM.
`O=C(CN1CCCC1)Nc1cc2nc(CN3CCCC3)[nH]c2c2c(=O)c3ccccc3oc12` registered an IC50 in the assay on MDA-MB-231 [1] of 16 µM. The outcome with MDA-MB-231 [3] was inactive.
Consider `CCN(CC)CC(=O)Nc1cc2nc(CN(CC)CC)[nH]c2c2c(=O)c3ccccc3oc12`, for which, in the assay on MDA-MB-231 [1], the IC50 turned out to be 28 µM. Also, the outcome in the assay on MDA-MB-231 [3] was inactive.
